Assay results published in publication PMC11145139 (RSC Advances, 2024).
In brackets after ≈: the same amount, converted by molar mass. Residues, ends and D or L forms follow the SMILES beside them.

How the values were obtained:
Format in all cases: cell-based
[1] = tested on: Escherichia coli MTCC 443; test: Antibacterial activity, Mueller Hinton Broth microdilution MIC; settings: for Potency relative to standard drug Ampicillin against E. coli: ratio of MIC values vs Ampicillin (MIC 100 μg mL^−1)
[2] = tested on: Pseudomonas aeruginosa MTCC 1688; test: as above; settings: ratio of MIC values vs Ampicillin (MIC 100 μg mL^−1)
[3] = tested on: Candida albicans MTCC 227; test: Antifungal activity, Muller Hinton Broth dilution MIC; settings: for MIC (anti-fungicidal activity) C. a.: Candida albicans MTCC 227, Muller Hinton Broth dilution, Sabouraud's dextrose broth, 28 °C, aerobic, 48 hours, triplicate experiments
Outline: (§1)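 Broth dilution in Mueller Hinton medium. Test compounds were screened in triplicate at 1000, 500, 250 and 200 μg mL−1; actives were diluted further and retested. Fungal growth was followed in Sabouraud's dextrose broth at 28 °C, aerobic, for 48 h. MIC was taken as the lowest concentration preventing visible growth. Nystatin served as reference standard. Stocks were kept at −70 °C in trypticase-soy broth with 20% glycerol and subcultured three times before use.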

[4] = tested on: Streptococcus pyogenes MTCC 442; test: Antibacterial activity, Mueller Hinton Broth microdilution MIC; settings: ratio of MIC values vs standard drug (MIC 100 μg mL^−1)
[5] = tested on: Aspergillus niger MTCC 282; test: Antifungal activity, Muller Hinton Broth dilution MIC; settings: for MIC (anti-fungicidal activity) A. n.: Aspergillus niger MTCC 282, Muller Hinton Broth dilution, Sabouraud's dextrose broth, 28 °C, aerobic, 48 hours, triplicate experiments
Outline: as §1

[6] = tested on: Staphylococcus aureus MTCC 96; test: Antibacterial activity, Mueller Hinton Broth microdilution MIC; settings: vs Ampicillin (MIC 250 μg mL^−1)
[7] = vs Nystatin (active at 100 μg mL^−1)

Row | Structure (SMILES) | Potency relative to standard drug Ampicillin against E. coli [1] | Potency relative to standard drug Ampicillin against P. aeruginosa [2] [times] | MIC (anti-fungicidal activity) C. a. [3] [µg/mL] | Potency relative to Nystatin against Candida albicans [3, 7] | Potency relative to standard drug Ampicillin against Streptococcus pyogenes [4] | MIC (anti-fungicidal activity) A. n. [5] [µg/mL] | Potency relative to Nystatin against Aspergillus niger [5, 7] | Potency relative to control drug Ampicillin against Staphylococcus aureus [6] | MIC ([1]; Escherichia coli, MTCC443, 48 h, read-out: MIC (anti-bacterial activity) E. c.) [µg/mL]
1 | CC(C)C[C@H](N)C(=O)N[C@@H](CS)C(=O)N1CCC[C@H]1C(=O)N[C@@H](Cc1c[nH]cn1)C(=O)N[C@@H](CCCNC(=N)N)C(=O)N[C@@H](CS)C(=O)O [Compound 7d, H-Leu-Cys-Pro-His-Arg-Cys-OH] (H-LCPHRC-OH) | 4 times | 2.5 | 20 (≈ 27.5 µM) | five times more potent | five time more potent | 35 (≈ 48.1 µM) | almost three times more potent |  | 
2 | CC(C)[C@H](N)C(=O)N[C@@H](CS)C(=O)N1CCC[C@H]1C(=O)N[C@@H](Cc1c[nH]cn1)C(=O)N[C@@H](CCCNC(=N)N)C(=O)N[C@@H](CS)C(=O)O [Compound 7c, H-Val-Cys-Pro-His-Arg-Cys-OH] (H-VCPHRC-OH) | 2.5 times | 2 | 35 (≈ 49 µM) |  | 2 times | 40 (≈ 56 µM) |  | almost twice potent | 
3 | C[C@@H]1[C@H](O)[C@@H](C)/C=C/C=C/CC/C=C/C=C/C=C/C=C/C(O[C@H]2O[C@H](C)[C@@H](O)[C@H](N)[C@@H]2O)CC2O[C@](O)(CC(O)C(O)CCC(O)CC(O)CC(O)CC(=O)O[C@H]1C)CC(O)C2C(=O)O (some centres unmarked) [Nystatin, reference compound] |  |  | 100 (≈ 108 µM) |  |  | 100 (≈ 108 µM) |  |  | 
4 | CC1(C)S[C@@H]2[C@H](NC(=O)[C@H](N)c3ccccc3)C(=O)N2[C@H]1C(=O)O [Ampicillin, reference compound] |  |  |  |  |  |  |  |  | 100 (≈ 286 µM)
5 | N=C(N)NCCC[C@H](NC(=O)[C@H](Cc1c[nH]cn1)NC(=O)[C@@H]1CCCN1C(=O)[C@H](CS)NC(=O)[C@@H](N)Cc1ccc(O)cc1)C(=O)N[C@@H](CS)C(=O)O [Compound 7f, H-Tyr-Cys-Pro-His-Arg-Cys-OH] (H-YCPHRC-OH) | around 2 times | 2 | 40 (≈ 51.4 µM) |  |  | 50 (≈ 64.3 µM) |  | almost twice potent | 
6 | N=C(N)NCCC[C@H](NC(=O)[C@H](Cc1c[nH]cn1)NC(=O)[C@@H]1CCCN1C(=O)[C@H](CS)NC(=O)CN)C(=O)N[C@@H](CS)C(=O)O [Compound 7a, H-Gly-Cys-Pro-His-Arg-Cys-OH] (H-GCPHRC-OH) |  |  | 60 (≈ 89.3 µM) |  |  | 65 (≈ 96.8 µM) |  |  | 
7 | C[C@H](N)C(=O)N[C@@H](CS)C(=O)N1CCC[C@H]1C(=O)N[C@@H](Cc1c[nH]cn1)C(=O)N[C@@H](CCCNC(=N)N)C(=O)N[C@@H](CS)C(=O)O [Compound 7b, H-Ala-Cys-Pro-His-Arg-Cys-OH] (H-ACPHRC-OH) | around 2 times | 2 | 55 (≈ 80.2 µM) |  |  | 50 (≈ 72.9 µM) |  | almost twice potent | 
8 | N=C(N)NCCC[C@H](NC(=O)[C@H](Cc1c[nH]cn1)NC(=O)[C@@H]1CCCN1C(=O)[C@H](CS)NC(=O)[C@@H]1CCCN1)C(=O)N[C@@H](CS)C(=O)O [Compound 7e, H-Pro-Cys-Pro-His-Arg-Cys-OH] (H-PCPHRC-OH) | around 2 times |  | 50 (≈ 70.2 µM) |  |  | 55 (≈ 77.3 µM) |  | almost twice potent | 
